Converted amounts (≈) assume the structure as drawn.
What was measured:
[1] = MRT in Sprague-Dawley rat at 4 mg/kg, iv measured upto 24 hrs by LC-MS/MS analysis; assay type: ADME, organism-based; settings: in vivo
In short: (§1)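 Male Sprague-Dawley rats, n = 3 per group, single intravenous dose. For 4 mg/kg: 180–280 g rats, vehicle 5% DMSO + 5% EtOH + 40% PEG300 + 50% saline, blood from the retrobulbar vein at 0.05–24 h. For 5 and 20 mg/kg: 180–300 g rats, vehicle 5% DMSO + 5% solutol + 90% saline, sampled at 0.083–24 h. Plasma quantified by LC/MS/MS. Parameters from mean plasma concentration by noncompartmental analysis; values are mean ± standard deviation.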

Pseudomonas aeruginosa [2] = experiment: Antibacterial activity against wild type Pseudomonas aeruginosa ATCC 27853 assessed as reduction in bacterial growth incubated for 18 to 20 hrs by CLSI based microdilution method; assay type: functional; settings: time 18-20 hrs
In short: (§2)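 CLSI broth microdilution. Compounds in DMSO (levofloxacin and meropenem in water), serial twofold dilutions in broth, 64 to 0.008 μg/mL. […] Results reported as MIC ranges across strains.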

Escherichia coli [3] = experiment: Antibacterial activity against ESBL-producing multidrug resistant Escherichia coli assessed as reduction in bacterial growth incubated for 18 to 20 hrs by CLSI based microdilution method; assay type: functional; settings: time 18-20 hrs
In short: (§3)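 Broth microdilution per CLSI. Compounds dissolved in DMSO (levofloxacin and meropenem in water) as 64 μg/mL stock, then serial twofold dilutions in broth giving 64 to 0.008 μg/mL. […] Clinical isolates tested as several strains per group; racemic GP-1 served as positive control; values given as MIC ranges.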

[4] = tested on: Staphylococcus epidermidis; experiment: Antibacterial activity against methicillin-sensitive Staphylococcus epidermidis strains 15 1 to 4 assessed as reduction in bacterial growth incubated for 18 to 20 hrs by CLSI based microdilution method; assay type: functional; settings: time 18-20 hrs; in short: as §3
Klebsiella pneumoniae [5] = experiment: Antibacterial activity agains wild type Klebsiella pneumoniae ATCC BAA-2470 assessed as reduction in bacterial growth incubated for 18 to 20 hrs by CLSI based microdilution method; assay type: functional; settings: time 18-20 hrs; in short: as §3
[6] = Metabolic stability in human liver microsome assessed as intrinsic clearance at 0.1 uM in presence of NADPH incubated upto 60 mins by LC-MS/MS analysis; assay type: ADME; settings: microsomes, 1 h
In short: (§4)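 Compound at 0.1 μM final, in 0.01% DMSO with 0.005% BSA. Incubated with rat or human liver microsomes at 0.33 mg/mL in 0.1 M Tris-HCl, pH 7.4, with 5 mM MgCl₂ and 1 mM NADPH, at 37 °C. Samples at 0, 7, 17, 30 and 60 min quenched with cold methanol and analysed by LC-MS/MS. Half-life, Cl_int and MF% derived as previously described.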

[7] = target: hERG (KCNH2) potassium channel (Homo sapiens, UniProt Q12809); experiment: Inhibition of hERG potassium channel assessed as maximum inhibition rate at 40 uM at -80 mV holding potential incubated for 120 seconds by whole cell-automated voltage clamp analysis assay relative to control; assay type: toxicity; settings: time 120 sec
In short: (§5)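 Automated whole-cell patch clamp, holding potential −80 mV. Voltage protocol applied every 20 s. Baseline set with external solution containing 0.1% DMSO and stabilised 3 min. Compound applied until steady state, at least 3 min, then washout. Maximum tested concentration 40 μM, or 3 μM for cisapride as positive control.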

Klebsiella pneumoniae [8] = experiment: Antibacterial activity against KPC2-producing multidrug resistant Klebsiella pneumoniae assessed as reduction in bacterial growth incubated for 18 to 20 hrs by CLSI based microdilution method; assay type: functional; settings: time 18-20 hrs; in short: as §3
[9] = Metabolic stability in human liver microsome assessed as elimination half life at 0.1 uM in presence of NADPH incubated upto 60 mins by LC-MS/MS analysis; assay type: ADME; settings: liver microsomes, read-out: beta t1/2; in short: as §4
[10] = AUC (0 to infinity) in Sprague-Dawley rat at 4 mg/kg, iv measured upto 24 hrs by LC-MS/MS analysis; assay type: ADME, organism-based; set-up: time < 24 hrs, dose 4 mg/kg, route iv; settings: in vivo; in short: as §1
Escherichia coli [11] = experiment: Antibacterial activity against ESBL-producing Escherichia coli ATCC 35218 strains 15 1 to 3 assessed as reduction in bacterial growth incubated for 18 to 20 hrs by CLSI based microdilution method; assay type: functional; settings: time 18-20 hrs; in short: as §2
Pseudomonas aeruginosa [12] = experiment: Antibacterial activity against IMP4-producing multidrug resistant Pseudomonas aeruginosa assessed as reduction in bacterial growth incubated for 18 to 20 hrs by CLSI based microdilution method; assay type: functional; settings: time 18-20 hrs; in short: as §3
Acinetobacter baumannii [13] = experiment: Antibacterial activity agains OXA23-producing multidrug resistant Acinetobacter baumannii assessed as reduction in bacterial growth incubated for 18 to 20 hrs by CLSI based microdilution method; assay type: functional; settings: time 18-20 hrs; in short: as §3
[14] = Volume of distribution at the steady state in Sprague-Dawley rat at 4 mg/kg, iv measured upto 24 hrs by LC-MS/MS analysis; assay type: ADME, organism-based; settings: in vivo, read-out: Vdss; in short: as §1
[15] = Metabolic stability in rat liver microsome assessed as intrinsic clearance at 0.1 uM in presence of NADPH incubated upto 60 mins by LC-MS/MS analysis; assay type: ADME; settings: microsomes, 1 h; in short: as §4
Escherichia coli [16] = experiment: Antibacterial activity against multidrug resistant wild type Escherichia coli NCTC 13353 assessed as reduction in bacterial growth incubated for 18 to 20 hrs by CLSI based microdilution method; assay type: functional; settings: time 18-20 hrs; in short: as §3
[17] = target: Voltage-gated inwardly rectifying potassium channel KCNH2 (Homo sapiens, UniProt Q12809); experiment: Inhibition of hERG potassium channel assessed as […] at -80 mV holding potential incubated for 120 seconds by whole cell-automated voltage clamp analysis assay; assay type: toxicity; in short: as §5
Escherichia coli [18] = experiment: Antibacterial activity against Escherichia coli ATCC 35218 strains 15 1 to 3 assessed as reduction in bacterial growth incubated for 18 to 20 hrs by CLSI based microdilution method; assay type: functional; settings: time 18-20 hrs; in short: as §2
Klebsiella pneumoniae [19] = experiment: Antibacterial activity agains wild type Klebsiella pneumoniae ATCC BAA-1705 assessed as reduction in bacterial growth incubated for 18 to 20 hrs by CLSI based microdilution method; assay type: functional; settings: time 18-20 hrs; in short: as §2
[20] = Metabolic stability in human liver microsome assessed as metabolic bioavailability at 0.1 uM in presence of NADPH incubated upto 60 mins by LC-MS/MS analysis; assay type: ADME; settings: liver microsomes; in short: as §4
[21] = Metabolic stability in rat liver microsome assessed as metabolic bioavailability at 0.1 uM in presence of NADPH incubated upto 60 mins by LC-MS/MS analysis; assay type: ADME; settings: liver microsomes; in short: as §4
[22] = Clearance in Sprague-Dawley rat at 4 mg/kg, iv measured upto 24 hrs by LC-MS/MS analysis; assay type: ADME, organism-based; settings: in vivo; in short: as §1
[23] = Metabolic stability in rat liver microsome assessed as elimination half life at 0.1 uM in presence of NADPH incubated upto 60 mins by LC-MS/MS analysis; assay type: ADME; settings: liver microsomes, read-out: beta t1/2; in short: as §4
Staphylococcus aureus [24] = experiment: Antibacterial activity against methicillin-sensitive Staphylococcus aureus strains 15 1 to 4 assessed as reduction in bacterial growth incubated for 18 to 20 hrs by CLSI based microdilution method; assay type: functional; settings: time 18-20 hrs; in short: as §3
Pseudomonas aeruginosa [25] = experiment: Antibacterial activity against multidrug resistant Pseudomonas aeruginosa strains 15 1 to 3 assessed as reduction in bacterial growth incubated for 18 to 20 hrs by CLSI based microdilution method; assay type: functional; settings: time 18-20 hrs; in short: as §3
Escherichia coli [26] = experiment: Antibacterial activity against multidrug resistant wild type Escherichia coli ATCC BAA-2340 assessed as reduction in bacterial growth incubated for 18 to 20 hrs by CLSI based microdilution method; assay type: functional; settings: time 18-20 hrs; in short: as §3
Acinetobacter baumannii [27] = experiment: Antibacterial activity against wild type Acinetobacter baumannii NCTC 13304 assessed as reduction in bacterial growth incubated for 18 to 20 hrs by CLSI based microdilution method; assay type: functional; settings: time 18-20 hrs; in short: as §3
[28] = Elimination half life in Sprague-Dawley rat at 4 mg/kg, iv measured upto 24 hrs by LC-MS/MS analysis; assay type: ADME, organism-based; settings: in vivo, read-out: beta t1/2 (converted); in short: as §1
Staphylococcus aureus [29] = experiment: Antibacterial activity against methicillin-resistant Staphylococcus aureus strains 15 1 to 4 assessed as reduction in bacterial growth incubated for 18 to 20 hrs by CLSI based microdilution method; assay type: functional; settings: time 18-20 hrs; in short: as §3
[30] = tested on: Staphylococcus epidermidis; experiment: Antibacterial activity against methicillin-resistant Staphylococcus epidermidis strains 15 1 to 4 assessed as reduction in bacterial growth incubated for 18 to 20 hrs by CLSI based microdilution method; assay type: functional; settings: time 18-20 hrs; in short: as §3

Sequence of hERG (KCNH2) potassium channel (Q12809 whole entry): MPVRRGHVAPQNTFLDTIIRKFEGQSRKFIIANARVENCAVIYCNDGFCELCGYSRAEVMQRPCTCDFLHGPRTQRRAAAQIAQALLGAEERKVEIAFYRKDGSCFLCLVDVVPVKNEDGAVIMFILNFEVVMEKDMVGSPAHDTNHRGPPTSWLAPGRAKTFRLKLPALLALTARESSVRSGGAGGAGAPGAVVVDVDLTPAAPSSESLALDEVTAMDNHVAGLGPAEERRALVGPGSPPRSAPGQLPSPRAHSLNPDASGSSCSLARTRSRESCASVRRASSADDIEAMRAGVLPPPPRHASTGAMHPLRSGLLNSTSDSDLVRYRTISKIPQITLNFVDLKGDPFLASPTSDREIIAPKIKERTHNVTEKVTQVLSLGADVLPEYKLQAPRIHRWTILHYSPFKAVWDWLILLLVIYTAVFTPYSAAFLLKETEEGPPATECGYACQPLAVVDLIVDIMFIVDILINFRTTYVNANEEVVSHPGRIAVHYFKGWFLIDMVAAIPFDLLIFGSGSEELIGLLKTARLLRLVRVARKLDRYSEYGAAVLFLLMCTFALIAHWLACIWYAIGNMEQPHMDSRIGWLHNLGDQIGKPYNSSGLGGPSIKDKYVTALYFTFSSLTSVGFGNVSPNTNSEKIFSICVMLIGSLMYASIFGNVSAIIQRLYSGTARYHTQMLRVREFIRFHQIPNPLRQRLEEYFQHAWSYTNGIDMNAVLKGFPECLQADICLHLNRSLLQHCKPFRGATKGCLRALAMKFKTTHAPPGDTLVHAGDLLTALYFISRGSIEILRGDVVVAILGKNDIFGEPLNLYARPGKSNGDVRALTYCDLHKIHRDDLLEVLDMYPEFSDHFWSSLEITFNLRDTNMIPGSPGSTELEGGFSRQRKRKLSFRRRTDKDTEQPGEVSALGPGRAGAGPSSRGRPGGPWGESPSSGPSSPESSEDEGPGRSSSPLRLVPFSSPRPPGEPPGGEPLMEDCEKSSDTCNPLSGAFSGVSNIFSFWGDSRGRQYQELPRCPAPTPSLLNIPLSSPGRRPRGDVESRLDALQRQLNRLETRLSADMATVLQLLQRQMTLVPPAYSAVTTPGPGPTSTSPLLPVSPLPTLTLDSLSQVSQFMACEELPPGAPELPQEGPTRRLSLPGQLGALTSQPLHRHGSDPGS
Sequence of Voltage-gated inwardly rectifying potassium channel KCNH2 (Q12809 whole entry): as above

| Structure (SMILES) | MRT [1] [h] | MIC [4] [µg/mL] | AUC(0-inf) [10] [ng·h/mL] | MIC (Escherichia coli [11]) [µg/mL] | Vd [14] [L/kg] | MIC (Escherichia coli [18]) [µg/mL] | clearance [22] [mL/min/kg] | MIC (Staphylococcus aureus [24]) [µg/mL] | MIC (Pseudomonas aeruginosa [25]) [µg/mL] | half-life [28] [h] | further results |
| --- | --- | --- | --- | --- | --- | --- | --- | --- | --- | --- | --- |
| CCCC(CN)=C1CN(c2nc(Oc3cnc(C)nc3)nc3[nH]c4c(NC)cc(F)cc4c23)C1 | 4.4 | < 0.008 | 778 | 0.125 (≈ 0.27 µM) | 22.5 | 0.06 (≈ 0.13 µM) | 86.8 | < 0.008 | 2 (≈ 4.32 µM) | 4.7 | MIC (Pseudomonas aeruginosa [2]): 4 µg/mL (≈ 8.65 µM); MIC (Escherichia coli [3]): 1 µg/mL (≈ 2.16 µM); MIC (Klebsiella pneumoniae [5]): 4 µg/mL (≈ 8.65 µM); CLH [6]: 44.3 mL/min/g; inhibition at 2 min, 40 µM [7]: 50.6%; MIC (Klebsiella pneumoniae [8]): 4 µg/mL (≈ 8.65 µM); half-life at 0.1 µM [9]: 0.792 h; MIC (Pseudomonas aeruginosa [12]): 4 µg/mL (≈ 8.65 µM); MIC (Acinetobacter baumannii [13]): 0.5 µg/mL (≈ 1.08 µM); CLH [15]: 84.4 mL/min/g; MIC (Escherichia coli [16]): 0.5 µg/mL (≈ 1.08 µM); IC50 [17]: 51.5 µM; MIC (Klebsiella pneumoniae [19]): 8 µg/mL (≈ 17.3 µM); Fh at 1 h, 0.1 µM [20]: 30.7%; Fh at 1 h, 0.1 µM [21]: 34.5%; half-life at 0.1 µM [23]: 0.415 h; MIC (Escherichia coli [26]): 1 µg/mL (≈ 2.16 µM); MIC (Acinetobacter baumannii [27]): 1 µg/mL (≈ 2.16 µM) |
| CCC(CN)=C1CN(c2nc(C#N)nc3[nH]c4c(NC)cc(F)cc4c23)C1 | – | 0.25 (≈ 0.684 µM) | – | 0.5 (≈ 1.37 µM) | – | 0.25 (≈ 0.684 µM) | – | 2 (≈ 5.47 µM) | 16 (≈ 43.8 µM) | – | MIC (Staphylococcus aureus [29]): 2 µg/mL (≈ 5.47 µM); MIC [30]: 0.5 µg/mL (≈ 1.37 µM) |
| CCC(CO)=C1CN(c2nc(Oc3cnc(C)nc3)nc3[nH]c4c(NC)cc(F)c(F)c4c23)C1 | 8.3 | < 0.03 | 517 | 0.25 (≈ 0.535 µM) | 68.4 | 32 (≈ 68.5 µM) | 141 | < 0.03 | > 8 | 6.5 | – |
